Series [1] concerns Acinetobacter baumannii. Kind of series: Antibacterial activity against Acinetobacter baumannii ATCC 19606 by microdilution method. The format is functional. Put shortly: (§1)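 Broth microdilution MIC against the named bacterial strain, reported in μg/mL; each determination run at least in duplicate.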
The test system of series [2] is Candida albicans. Description: Antifungal activity against azole-resistant Candida albicans ATCC 90819 after 48 hrs by microbroth dilution method. The format is functional. The following applies: ATCC 90819, 48 h. Put shortly:
(§2)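 Yeast MIC by broth microdilution, run in duplicate. The aminoglycoside compounds are read as MIC-0 (complete inhibition). Azoles are read as MIC-2 (50% inhibition).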

Series [3] concerns Mycobacterium tuberculosis. Description: Activity of Mycobacterium tuberculosis AAC(2')-1c assessed as compound acetylation activity by Ellman's method.
The subject of series [4] is Salmonella enterica. Description: Antibacterial activity against Salmonella enterica ATCC 14028 by microdilution method. The format is functional. Put shortly:
as §1
(Broth dilution looks for growth in wells or tubes with falling amounts of substance.)

Series [5] concerns Candida albicans. Kind of series: Antifungal activity against azole-resistant Candida albicans MYA-1003 after 48 hrs in presence of posaconazole by checkerboard microdilution assay. The format is functional. Particulars: MYA-1003, 48 h. Put shortly: (§3)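 Checkerboard combinations of the aminoglycoside amphiphile with posaconazole against yeast strains, run in duplicate. Each agent's MIC is taken alone and in combination. The fractional inhibitory concentration index (FICI) is calculated to classify the interaction.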

The subject of series [6] is Candida albicans. Description: Antifungal activity against azole-resistant Candida albicans MYA-1003 after 48 hrs by microbroth dilution method. The format is functional. Particulars: MYA-1003, 48 h. Put shortly:
as §2

Series [7] has as its system Staphylococcus aureus. Description: Antibacterial activity against methicillin-resistant Staphylococcus aureus by microdilution method. Format: functional. Put shortly:
(§4)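 Broth microdilution MIC, in μg/mL, against a panel of Gram-positive and Gram-negative strains. Run at least in duplicate.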

The subject of series [8] is Candida albicans. Kind of series: Antifungal activity against azole-susceptible Candida albicans ATCC MYA-2876 after 48 hrs by microbroth dilution method. The following applies: ATCC MYA-2876, 48 h. The format is functional. Put shortly:
as §2

Series [9] concerns Candida albicans. Description: Antifungal activity against azole-susceptible Candida albicans ATCC MYA-2876 after 48 hrs in presence of posaconazole by checkerboard microdilution assay. Format: functional. The following applies: ATCC MYA-2876, 48 h. Put shortly: as §3
In series [10] the test system is Candida albicans. Description: Antifungal activity against azole-resistant Candida albicans ATCC 64124 after 48 hrs in presence of posaconazole by checkerboard microdilution assay. The format is functional. Particulars: ATCC 64124, 48 h. Put shortly:
as §3

The test system of series [11] is Candida albicans. Description: Antifungal activity against azole-resistant Candida albicans ATCC 90819 after 48 hrs in presence of posaconazole by checkerboard microdilution assay. Format: functional. Particulars: ATCC 90819, 48 h. Put shortly: as §3
For series [12], the system named is Candida albicans. Description: Antifungal activity against azole-resistant Candida albicans ATCC 10231 after 48 hrs in presence of posaconazole by checkerboard microdilution assay. Format: functional. Particulars: ATCC 10231, 48 h. Put shortly:
as §3

The test system of series [13] is Pseudomonas aeruginosa. Kind of series: Antibacterial activity against Pseudomonas aeruginosa ATCC 27853 by microdilution method. Format: functional. Put shortly: as §1
Series [14] has as its system Aspergillus nidulans. Description: Antifungal activity against Aspergillus nidulans ATCC 38163 after 48 hrs by microbroth dilution method. The format is functional. The following applies: ATCC 38163, 48 h. Put shortly:
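Filamentous fungus MIC by broth microdilution, run in duplicate. All compounds are read as MIC-0 (complete inhibition).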

The test system of series [15] is Candida albicans. Kind of series: Antifungal activity against azole-resistant Candida albicans MYA-1237 after 48 hrs in presence of posaconazole by checkerboard microdilution assay. The format is functional. The following applies: MYA-1237, 48 h. Put shortly:
as §3

Series [16] has as its system Bacillus subtilis subsp. subtilis str. 168. Description: Activity of Bacillus subtilis 168 APH(2'')-1a assessed as compound phosphorylation activity by Ellman's method. For orientation: DTNB colorimetry detects thiols as they appear.
For series [17], the system named is Candida albicans. Description: Antifungal activity against azole-resistant Candida albicans ATCC 64124 at MIC measured after 6 hrs by time-kill assay. The format is functional. Put shortly: (§5)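 Time-kill assay on C. albicans ATCC 64124 cultures exposed to test compound at 1/2 MIC, MIC and higher concentrations. Amphotericin B at 1 μg/mL and a no-drug culture serve as controls. CFU are counted at intervals over 24 h.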

For series [18], the system named is Bacillus subtilis. Kind of series: Antibacterial activity against Bacillus subtilis 168 by microdilution method. The format is functional. Particulars: subsp. subtilis str. 168. Put shortly: as §1
The test system of series [19] is Candida albicans. Kind of series: Antifungal activity against azole-resistant Candida albicans ATCC 64124 assessed as cell membrane permeabilization at twice the MIC after 1 hr by propidium iodide-staining based fluorescence microscopic analysis (reference value: <2%). The format is functional.
For series [20], the system named is Candida albicans. Description: Antifungal activity against azole-resistant Candida albicans MYA-1237 after 48 hrs by microbroth dilution method. The format is functional. The following applies: MYA-1237, 48 h. Put shortly: as §2
Series [21] concerns A549. Kind of series: Cytotoxicity against human A549 cells after 24 hrs by resazurin assay. The following applies: Homo sapiens, A549, 24 h. The format is cell-based. (In general: The colour change of resazurin is a common sign of viable cells or microbes.)
Series [22] concerns Mycobacterium tuberculosis. Kind of series: Activity of Mycobacterium tuberculosis Eis assessed as compound acetylation activity by Ellman's method.
Series [23] relates to Candida albicans. Kind of series: Antifungal activity against azole-susceptible Candida albicans ATCC MYA-2310 after 48 hrs in presence of posaconazole by checkerboard microdilution assay. Format: functional. Particulars: ATCC MYA-2310, 48 h. Put shortly:
as §3

Series [24] concerns Staphylococcus aureus. Description: Antibacterial activity against Staphylococcus aureus NRS22 (USA 600) by microdilution method. The format is functional. Put shortly:
as §1

The test system of series [25] is Staphylococcus aureus. Kind of series: Antibacterial activity against Staphylococcus aureus NRS385 (USA 300) by microdilution method. The format is functional. Put shortly: as §4
In series [26] the test system is Candida albicans. Description: Antifungal activity against azole-resistant Candida albicans ATCC 64124 at sub-MIC measured over 24 hrs by time-kill assay. The format is functional, organism-based. Put shortly:
as §5

Series [27] relates to Candida albicans. Description: Antifungal activity against azole-resistant Candida albicans ATCC 64124 assessed as cell membrane permeabilization at 1 times MIC after 1 hr by propidium iodide-staining based fluorescence microscopic analysis (reference value: <2%). The format is functional.
Series [28] relates to Escherichia coli. Description: Antibacterial activity against Escherichia coli MC1061 by microdilution method. The format is functional. Put shortly: as §4
The test system of series [29] is Enterococcus. Description: Antibacterial activity against vancomycin-resistant Enterococcus by microdilution method. Format: functional. Put shortly: as §4
Series [30] deals with Candida albicans. Kind of series: Antifungal activity against azole-resistant Candida albicans ATCC 64124 after 48 hrs by microbroth dilution method. Format: functional. The following applies: ATCC 64124, 48 h. Put shortly:
as §2

Series [31] relates to Candida albicans. Kind of series: Antifungal activity against azole-susceptible Candida albicans ATCC MYA-2310 after 48 hrs by microbroth dilution method. The format is functional. Particulars: ATCC MYA-2310, 48 h. Put shortly:
as §2

Series [32] deals with Klebsiella pneumoniae. Description: Antibacterial activity against Klebsiella pneumoniae ATCC 27736 by microdilution method. Format: functional. Put shortly:
as §1

Series [33] in a line: Hemolytic activity against mouse RBC at 125 ug/ml after 60 mins. Particulars: red blood cells, read-out: Activity. Format: ADME, cell-based, Erythrocyte.
A short description of series [34]: Cytotoxicity against human BEAS2B cells after 24 hrs by resazurin assay. Format: cell-based, BEAS-2B. Particulars: Homo sapiens, BEAS-2B.
In series [35] the test system is Candida albicans. Kind of series: Antifungal activity against azole-resistant Candida albicans ATCC 64124 assessed as cell death after 24 hrs by time-kill assay. Format: functional, organism-based. Put shortly: as §5
Series [36] has as its system Enterobacter cloacae. Kind of series: Antibacterial activity against Enterobacter cloacae ATCC 13047 by microdilution method. Format: functional. Put shortly: as §1
The subject of series [37] is Candida albicans. Description: Antifungal activity against azole-resistant Candida albicans ATCC 10231 after 48 hrs by microbroth dilution method. Format: functional. Particulars: ATCC 10231, 48 h. Put shortly:
as §2

The nature of series [38]: Activity of AAC(3)-4 (unknown origin) assessed as compound acetylation activity by Ellman's method.
Series [39] can be described thus: Activity of AAC(6')-1e/APH(2'')-1a (unknown origin) assessed as compound acetylation activity by Ellman's method.
Series [40] concerns Staphylococcus epidermidis. Kind of series: Antibacterial activity against Staphylococcus epidermidis ATCC 12228 by microdilution method. Format: functional. Put shortly:
as §1

In series [41] the test system is Serratia marcescens. Description: Activity of Serratia marcescens AAC(6')-2d assessed as compound acetylation activity by Ellman's method.
Series [42] is described as follows: Hemolytic activity against mouse RBC at 100 to 500 ug/ml after 60 mins. The format is ADME, cell-based. Particulars: erythrocyte, 1 h.

This note sets out measurements from ChEMBL document CHEMBL3739331, “Synthesis and Bioactivities of Kanamycin B-Derived Cationic Amphiphiles” (J Med Chem, 2015).

In brackets after ≈: the same amount, converted by molar mass. Activity calls are given as the source filed them. Some results are limits rather than exact numbers.

In general, MIC refers to the smallest concentration in the dilution series that meets the test's criterion for growth inhibition. The IC50 is the concentration needed to halve the response being measured. The low end stands for greater potency in that assay, the high end for weaker potency in that assay. As for `CCCCCCCCCCCCSC[C@@H]1O[C@@H](O[C@@H]2[C@@H](O)[C@H](O[C@@H]3O[C@@H](CN)[C@H](O)[C@@H](O)[C@@H]3N)[C@@H](N)C[C@H]2N)[C@@H](O)[C@H](N)[C@H]1O` (stereo in doubt), the MIC in series [1] was over 128 µg/mL; in [2], 31.2 µg/mL (≈ 46.7 µM); in series [4] it was over 128 µg/mL; in [5] it was 2 µg/mL; in [6], 31.2 µg/mL (≈ 46.7 µM); in [7], 32 µg/mL (≈ 47.9 µM). The MIC in [8] was found to be 31.2 µg/mL (≈ 46.7 µM); in series [9] it was 2 µg/mL; in series [10], 2 µg/mL; in [11], 4 µg/mL; in series [12], 8 µg/mL; in series [13], 32 µg/mL (≈ 47.9 µM). Moreover, the MIC in series [14] was at most 1.95 µg/mL; in [15], 2 µg/mL; in series [18] it was over 128 µg/mL; in [20], 31.2 µg/mL (≈ 46.7 µM); in series [23] it was 1 µg/mL; in series [24], 16 µg/mL (≈ 24 µM). Besides, the MIC in series [25] is 16 µg/mL (≈ 24 µM); in series [28] it was over 128 µg/mL; in [29] it was 16 µg/mL (≈ 24 µM); in series [30], 31.2 µg/mL (≈ 46.7 µM); in series [31], 7.8 µg/mL (≈ 11.7 µM); in series [32], over 128 µg/mL. The values for the MIC in series [36], in series [37] and in series [40] were over 128 µg/mL, 31.2 µg/mL (≈ 46.7 µM) and over 128 µg/mL, respectively. Also, the outcome in series [3], in series [16], in [22], in series [38], in series [39] and in series [41] was inactive. For the same compound, the LCK result in [17] is recorded as “>=2”. The Activity is 44% in series [19] and 90% in series [27]. Further, the IC50 was over 62.5 µg/mL in [21] and over 125 µg/mL in series [34]. In addition, the outcome in series [26] and in series [35] was Active. In [33], the hemolysis at 1 h, 125 ug/ml amounted to 40%.
For `C[C@@H]1[C@H](O)[C@@H](C)/C=C/C=C/C=C/C=C/C=C/C=C/C=C/[C@H](O[C@@H]2O[C@H](C)[C@@H](O)[C@H](N)[C@@H]2O)C[C@@H]2O[C@](O)(C[C@@H](O)C[C@@H](O)[C@H](O)CC[C@@H](O)C[C@@H](O)CC(=O)O[C@H]1C)C[C@H](O)[C@H]2C(=O)O` [AMPHOTERICIN B], in series [42], the Activity result is reported as “Toxic”. The outcome in [26] was Active.
